How the values were obtained:
[1] = biological target: 3',5'-cyclic-AMP phosphodiesterase 4D (Homo sapiens, UniProt Q08499); experiment: Inhibition of human recombinant PDE4D catalytic domain cloned from human HL60 cells assessed as inhibition of cAMP hydrolysis
Blood = experiment: Antiinflammatory activity against Sprague-Dawley rat whole blood assessed as suppression of LPS-induced TNFalpha production by ELISA; type: functional, tissue-based
Summary of the method: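 Blood from 10-week-old male Sprague-Dawley rats, drawn from the abdominal vein under ether anesthesia into 1.6 mg/mL EDTA. Compound diluted from 10 mM DMSO stock, preincubated with blood for 30 min at 37 °C in 5% CO2. LPS (100 µg/mL solution, 10 µL to 90 µL) added, then 5 h incubation. PBS added, centrifuged, supernatant TNF-α measured by ELISA. IC50 derived for 50% inhibition.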

[2] = Half life in human liver S9 fraction; type: ADME, subcellular
Summary of the method: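 Human liver S9 fraction (1 mg protein/mL) in 100 mM potassium phosphate pH 7.4 with NADPH-generating system, preincubated 5 min at 37 °C. Compound added from methanol to 2 µM final, incubated 0, 2 or 10 min at 37 °C, stopped with acetonitrile. Parent remaining quantified by HPLC, UV 314 nm. Half-life obtained as -0.693/k, k from log-linear regression of percent remaining.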

Mus musculus = experiment: Reduction of dermatitis in topically administered BALB/c mouse assessed as reduction of TNCB-induced ear swelling; type: functional; set-up: scale not given: the % may be the effect or the level left
Summary of the method: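 Eight-week-old male BALB/c mice with TNCB-induced dermatitis on the right pinna. 20 mg of 1% compound in vaseline ointment applied topically; diseased controls got plain vaseline during the last week (n = 4). The untreated left pinna served as normal reference. Pinna thickness measured by digital micrometer 6 h after the last application. Percent reduction of swelling (right minus left) calculated relative to the diseased control.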

[3] = Rattus norvegicus, Sprague-Dawley, Blood

3',5'-cyclic-AMP phosphodiesterase 4D, sequence (Q08499 whole entry, the tested form may be a part): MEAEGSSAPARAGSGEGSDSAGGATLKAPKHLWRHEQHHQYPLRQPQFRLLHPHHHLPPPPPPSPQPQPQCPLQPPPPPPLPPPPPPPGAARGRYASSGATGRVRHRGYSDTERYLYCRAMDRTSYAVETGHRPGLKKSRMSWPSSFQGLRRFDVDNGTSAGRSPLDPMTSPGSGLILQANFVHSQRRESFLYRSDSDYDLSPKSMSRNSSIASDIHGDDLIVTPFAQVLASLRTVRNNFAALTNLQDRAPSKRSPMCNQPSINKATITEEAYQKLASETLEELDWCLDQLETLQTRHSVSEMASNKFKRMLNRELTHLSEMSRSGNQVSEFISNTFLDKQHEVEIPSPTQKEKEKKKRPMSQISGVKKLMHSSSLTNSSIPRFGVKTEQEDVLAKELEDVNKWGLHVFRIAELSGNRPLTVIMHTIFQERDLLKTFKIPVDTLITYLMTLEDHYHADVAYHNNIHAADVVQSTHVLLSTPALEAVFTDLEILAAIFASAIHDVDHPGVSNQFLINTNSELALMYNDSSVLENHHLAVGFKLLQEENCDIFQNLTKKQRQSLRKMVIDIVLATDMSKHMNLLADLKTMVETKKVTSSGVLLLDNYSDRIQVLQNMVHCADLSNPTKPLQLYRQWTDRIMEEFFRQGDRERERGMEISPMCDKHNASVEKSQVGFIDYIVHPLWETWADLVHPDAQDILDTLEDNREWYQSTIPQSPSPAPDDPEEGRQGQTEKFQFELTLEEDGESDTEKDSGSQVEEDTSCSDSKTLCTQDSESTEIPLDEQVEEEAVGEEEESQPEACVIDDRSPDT

SMILES | IC50 [1] [nM] | IC50 (Blood; [3]) [nM] | IC50 (Blood) [nM] | half-life [2] [min] | Activity (Mus musculus) [%]
COc1ccc(C2=NN(Cc3ccc(CN4CCOCC4)cc3)C(=O)CC2)cc1OC | 45.9 | 442 |  |  | 
COc1ccc(C2=NN(Cc3ccc(CN4CCOCC4)cc3)C(=O)[C@@H]3CC=CC[C@H]23)cc1OC.Cl | 0.3 |  | 4.2 | 6 | 38.5
COc1ccc(C2=NN(Cc3ccc(CN4CCOCC4)cc3)C(=O)[C@@H]3CC=CC[C@H]23)cc1OC | 8.8 |  | 82.2 |  | 
COc1ccc(C2=NNC(=O)[C@@H]3CC=CC[C@H]23)cc1OC (racemic) | 85 | 207 |  |  | 
COc1ccc(C2=NN(Cc3ccc(CN4CCOCC4)cc3)C(=O)[C@@H]3CC=CC[C@H]23)cc1OC (racemic) | 0.9 |  | 0.9 |  | 
COc1ccc(C2=NN(Cc3ccccc3CN3CCOCC3)C(=O)[C@@H]3CC=CC[C@H]23)cc1OC (relative stereo) | 1.3 | 1 |  |  | 36.8
COc1ccc(C2=NN(C/C=C/Cn3ccnc3)C(=O)[C@@H]3CC=CC[C@H]23)cc1OC (relative stereo) | 0.4 | 0.7 |  |  | 
COc1ccc(C2=NN(Cc3ccc(Cn4ccnc4)cc3)C(=O)[C@@H]3CC=CC[C@H]23)cc1OC (relative stereo) | 0.7 | 0.5 |  |  | 
COc1ccc(C2=NN(Cc3ccc(CN4CCN(C)CC4)cc3)C(=O)[C@@H]3CC=CC[C@H]23)cc1OC (relative stereo) | 2 | 14.5 |  |  | 
COc1ccc(C2=NN(Cc3ccc(CN(C)C)cc3)C(=O)[C@@H]3CC=CC[C@H]23)cc1OC (relative stereo) | 9.7 | 34.9 |  |  | 
COc1ccc(C2=NN(Cc3ccc(CN4CCC(=O)CC4)cc3)C(=O)[C@@H]3CC=CC[C@H]23)cc1OC (relative stereo) | 0.9 | 3 |  |  | 36.8
COc1ccc(C2=NN(Cc3ccccc3CN3CCOCC3)C(=O)[C@@H]3CCCC[C@H]23)cc1OC (relative stereo) | 1 | 4.6 |  |  | 
COc1ccc(C2=NN(CCOCCn3ccnc3)C(=O)[C@@H]3CC=CC[C@H]23)cc1OC (relative stereo) | 5.2 | 9.1 |  |  | 
COc1ccc(C2=NN(Cc3cccc(CN4CCOCC4)c3)C(=O)[C@@H]3CC=CC[C@H]23)cc1OC (relative stereo) | 1.4 | 3 |  |  | 
COc1ccc(C2=NN(Cc3ccc(CN4CCC5(CC4)OCCO5)cc3)C(=O)[C@@H]3CC=CC[C@H]23)cc1OC (relative stereo) | 1.3 | 0.9 |  |  | 
COc1ccc(C2=NN(Cc3ccc(CN4CCOCC4)cc3)C(=O)[C@@H]3C[C@H]23)cc1OC (relative stereo) | 16.4 | 119 |  |  | 
COc1ccc(C2=NN(Cc3ccc(CN4CCCCC4)cc3)C(=O)[C@@H]3CC=CC[C@H]23)cc1OC (relative stereo) | 8.2 | 57.1 |  |  | 
COc1ccc(C2=NN(Cc3ccc(CN4CCOCC4)cc3)C(=O)[C@@H]3CC[C@H]23)cc1OC (relative stereo) | 4.3 | 44.8 |  |  | 
COc1ccc(C2=NN(CC(=O)NCCCn3ccnc3)C(=O)[C@@H]3CC=CC[C@H]23)cc1OC (relative stereo) | 14.3 | 112 |  |  | 

From ChEMBL document CHEMBL1152601, “Synthesis and biological evaluation of novel phthalazinone derivatives as topically active phosphodiesterase 4 inhibitors” (Bioorg Med Chem, 2009)
